Laboratory results: ChEMBL document CHEMBL1144771, “Synthesis of 1-substituted 3-pyridinylmethylidenylindolin-2-ones and 1-substituted 3-quinolinylmethylidenylindolin-2-ones as the enhancers of ATRA-induced differentiation in HL-60 cells” (Bioorg Med Chem, 2008)
Calls of active or inactive are those of the source. The rule behind the calls is not given here.

Columns and labels:
[1] = system: HL-60; assay: Induction of cell differentiation in human HL60 cells at 1.0 uM after 72 hrs by NBT reduction assay; type: functional
[2] = system: HL-60; assay: Induction of cell differentiation in human HL60 cells at 5.0 uM after 72 hrs by NBT reduction assay; type: functional
[3] = system: HL-60; assay: Cytotoxicity against human HL60 cells at 5.0 uM after 72 hrs by MTT assay relative to control; type: functional
In short: (§1)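 Log-phase HL-60 cells at 4×10^4 cells/mL in RPMI-1640 with 10% FBS, 37 °C, 5% CO2. Treated 72 h with compound, with or without 5 nM ATRA. Cells washed in cold PBS, given MTT (5 mg/mL solution) in HBSS for 2 h at 37 °C in the dark. Formazan dissolved in DMSO, absorbance read at 570 nm. Viability given as % of vehicle control; means ± SD, four independent experiments.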

[4] = system: HL-60; assay: Cytotoxicity against human HL60 cells at 1.0 uM after 72 hrs by MTT assay relative to control; type: functional; in short: as §1
[5] = system: HL-60; assay: Cytotoxicity against human HL60 cells at 10.0 uM after 72 hrs by MTT assay relative to control; type: functional; in short: as §1
[6] = system: HL-60; assay: Cytotoxicity against human HL60 cells after 72 hrs by MTT assay; type: functional, cell-based; in short: as §1
[7] = system: HL-60; assay: Induction of cell differentiation in human HL60 cells at 10.0 uM after 72 hrs by NBT reduction assay; type: functional
[8] = system: HL-60; assay: Induction of cell differentiation in human HL60 cells at 2.0 uM after 72 hrs by NBT reduction assay; type: functional, cell-based
[9] = system: HL-60; assay: Induction of cell differentiation in human HL60 cells at 0.5 uM after 72 hrs by NBT reduction assay; type: functional
[10] = system: HL-60; assay: Cytotoxicity against human HL60 cells at 2 uM after 72 hrs by MTT assay; type: functional, cell-based; in short: as §1
[11] = system: HL-60; assay: Cytotoxicity against human HL60 cells at 0.5 uM after 72 hrs by MTT assay relative to control; type: functional; in short: as §1
[12] = system: HL-60; assay: Induction of cell differentiation in human HL60 cells at 2.5 uM after 72 hrs by NBT reduction assay; type: functional
[13] = system: HL-60; assay: Cytotoxicity against human HL60 cells at 2.5 uM after 72 hrs by MTT assay relative to control; type: functional; in short: as §1
[14] = system: HL-60; assay: Induction of cell differentiation in human HL60 cells at 0.1 uM after 72 hrs by NBT reduction assay; type: functional
[15] = system: HL-60; assay: Cytotoxicity against human HL60 cells at 0.1 uM after 72 hrs by MTT assay relative to control; type: functional; in short: as §1
[16] = system: HL-60; assay: Cytotoxicity against human HL60 cells at 1.0 uM after 72 hrs by MTT assay; type: functional; in short: as §1
[17] = system: HL-60; assay: Cytotoxicity against human HL60 cells at 2.5 uM after 72 hrs by MTT assay; type: functional; in short: as §1
[18] = system: HL-60; assay: Cytotoxicity against human HL60 cells at 0.5 uM after 72 hrs by MTT assay; type: functional; in short: as §1
[19] = system: HL-60; assay: Induction of cell differentiation in human HL60 cells at 2.5 uM after 72 hrs by NBT reduction assay relative to control; type: functional
[20] = system: HL-60; assay: Induction of cell differentiation in human HL60 cells at 2.0 uM after 72 hrs by NBT reduction assay relative to control; type: functional
[21] = system: HL-60; assay: Cytotoxicity against human HL60 cells at 2 uM after 72 hrs by MTT assay relative to control; type: functional; in short: as §1
[22] = system: HL-60; assay: Effect on morphology in human HL60 cells assessed as spindle-shape at 2 uM after 72 hrs; type: functional, cell-based
In short: (§2)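 HL-60 cells (4×10^4) treated 72 h with vehicle, 2 µM compound alone, 2 µM compound plus 5 nM ATRA, 5 nM ATRA, or 1 µM ATRA. Unstained cells examined for spindle shape at 200× magnification. Liu's-stained cells examined by optical microscopy for horseshoe-shaped nuclei.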

[23] = system: HL-60; assay: Effect on morphology in human HL60 cells assessed as population of horseshoe-shape nuclei at 2 uM after 72 hrs; type: functional, cell-based; in short: as §2
[24] = system: HL-60; assay: Induction of cell differentiation in human HL60 cells at 5.0 uM after 72 hrs by NBT reduction assay relative to control; type: functional
[25] = system: HL-60; assay: Cytotoxicity against human HL60 cells at 5.0 uM after 72 hrs by MTT assay; type: functional, cell-based; in short: as §1
[26] = Cytotoxicity against human leukocytes after 48 hrs by MTT assay; type: cell-based; details: Leukocyte
In short: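 Human normal leukocytes in RPMI-1640 with 10% FBS. Treated with vehicle, compound alone, or compound plus 5 nM ATRA; 48 h per the legend (72 h per methods). Viability by MTT with formazan absorbance at 570 nm; 50% growth-inhibition concentration reported. Means ± SD, four experiments.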

[27] = system: HL-60; assay: Cell cycle arrest in human HL60 cells assessed as increase in G0/G1 phase accumulation at 2 uM after 72 hrs by flow cytometry; type: functional
In short: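 HL-60 cells at 4×10^4 cells/mL, 72 h with vehicle, ATRA (5 nM or 1 µM), 2 µM compound alone, or 2 µM compound plus 5 nM ATRA. Cells fixed in 70% ice-cold ethanol at -20 °C overnight. Stained 30 min at 37 °C in the dark with 1% Triton X-100, 0.1 mg/mL RNase and 4 µg/mL propidium iodide. G0/G1 fraction by flow cytometry; means ± SD, four experiments.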

[28] = system: HL-60; assay: Cytotoxicity against human HL60 cells at 1.0 uM after 72 hrs by MTT assay relative to ATRA; type: functional; details: in the assay text read “relative to control” for “relative to ATRA”; in short: as §1

SMILES	Activity [1]	Activity [2]	Activity [3] [%]	Activity [4] [%]	IC50 ([6]; Homo sapiens, HL-60, 72 h) [µM]	Activity [9] [%]	Activity [12]	Activity [13] [%]	further results
O=C1/C(=C\c2ccnc3ccccc23)c2ccccc2N1Cc1ccccc1	0.8%	2.1%	73.8	85.2	10.6	–	–	–	Activity [5]: 51.2%; Activity [7]: 4.7%
CC(c1ccccc1)N1C(=O)/C(=C\c2ccncc2)c2ccccc21 (centres undefined)	0.8%	–	–	49.2	–	1	–	–	Activity [8]: Toxic; Activity [10]: Toxic; Activity [11]: 66.7%
O=C1/C(=C\c2ccc3ccccc3n2)c2ccccc2N1Cc1ccccc1	2%	4.4%	12.2	82.7	2.8	–	2%	55.7	–
O=C1/C(=C\c2cccnc2)c2ccccc2N1Cc1ccccc1	0.7%	2.7%	25.4	93.2	3.8	–	0.8%	75.9	–
O=C1/C(=C\c2ccncc2)c2ccccc2N1Cc1ccc2ccccc2c1	Toxic	–	–	–	–	0.7	–	–	Activity [14]: 0.8%; Activity [15]: 78.2%; Activity [16]: Toxic; Activity [11]: 59.6%
O=C1/C(=C\c2ccccn2)c2ccccc2N1Cc1ccccc1	0.7%	3.4%	24.7	–	3.6	–	0.7%	–	Activity [17]: 98.5%; Activity [16]: 116.6%
O=C1/C(=C\c2ccncc2)c2ccccc2N1Cc1ccccc1	1.2%	–	–	85.6	1.9	0.3	–	24.4	Activity [18]: 101%; Activity [19]: 7%
O=C1/C(=C\c2ccncc2)c2ccccc2N1Cc1cccc2ccccc12	0.5%	–	–	–	–	0.8	Toxic	–	Activity [17]: Toxic; Activity [18]: 103.6%; Activity [16]: 90.8%
CC(c1ccccc1)N1C(=O)/C(=C\c2cnc3ccccc3c2)c2ccccc21 (stereo in doubt; 25Z)	3.8%	–	–	82.3	1.5	1.3	–	–	Activity [18]: 116.1%; Activity [20]: 40.8%; Activity [21]: 20.3%
CC(c1ccccc1)N1C(=O)/C(=C\c2cnc3ccccc3c2)c2ccccc21 (stereo in doubt; 25) [listing 1 of 2 here]	–	–	–	–	–	–	–	–	Activity [22]: Active; Activity [23]: Active
CC(c1ccccc1)N1C(=O)/C(=C/c2cnc3ccccc3c2)c2ccccc21 (centres undefined)	4.3%	–	–	82.9	1.4	0.8	–	–	Activity [18]: 109.9%; Activity [20]: 37.7%; Activity [21]: 25.5%
CC(c1ccccc1)N1C(=O)/C(=C\c2ccc3ccccc3n2)c2ccccc21 (centres undefined)	0.8%	–	18.5	–	3.4	–	1%	81.3	Activity [24]: 15%; Activity [16]: 103.2%
CC(c1ccccc1)N1C(=O)/C(=C\c2ccccn2)c2ccccc21 (centres undefined)	0.7%	2%	55.7	90	5.9	–	0.7%	87.1	–
CC(c1ccccc1)N1C(=O)/C(=C\c2ccnc3ccccc23)c2ccccc21 (centres undefined)	1.2%	Toxic	–	72.6	–	–	–	31	Activity [25]: Toxic; Activity [19]: 20.8%
CC(c1ccccc1)N1C(=O)/C(=C\c2cnc3ccccc3c2)c2ccccc21 (stereo in doubt; 25) [listing 2 of 2 here]	0.3%	–	–	70.9	–	0.8	–	–	IC50 [26]: 14 µM; IC50 ([6]; hl-60): 1.4 µM; Activity [20]: 33.9%; Activity [27]: 49.8%; Activity [21]: 24.7%; Activity [11]: 89.5%
O=C1/C(=C\c2cnc3ccccc3c2)c2ccccc2N1Cc1ccccc1	0.7%	–	10.9	–	3.2	–	0.8%	70.6	Activity [24]: 23.6%; Activity [16]: 117.4%
O=C1/C(=C\c2cc[n+]([O-])cc2)c2ccccc2N1Cc1ccccc1	1.6%	–	22	–	2.9	–	3.2%	43.4	Activity [28]: 90%; Activity [24]: 11.5%
CC(c1ccccc1)N1C(=O)/C(=C\c2cccnc2)c2ccccc21 (centres undefined)	0.8%	–	19.6	88	3.3	–	2.5%	87	Activity [19]: 2.5%
